# Assay results reported in ChEMBL document CHEMBL1138570, “2-Acylhydrazino-5-arylpyrrole derivatives: synthesis and antifungal activity evaluation” (Eur J Med Chem, 2009).
# How the values were obtained:
# Candida albicans [1] = test: Antimicrobial activity against Candida albicans ATCC 10231 by broth microdilution method; format: functional
# Method in brief: (§1)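 MIC by NCCLS broth microdilution. Medium was RPMI 1640 with L-glutamine, buffered with 0.165 M MOPS at pH 7.0. Twofold drug dilutions ran 0.008–200 mg/L. Inoculum was set spectrophotometrically to 10⁶ CFU/mL, then diluted in medium to 2 ×10⁴ cells/mL. Plates were incubated overnight at 35 °C in humid air, agitated, and read visually and at 450 nm.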
# Nakaseomyces glabratus [2] = test: Antimicrobial activity against Candida glabrata by broth microdilution method; format: functional; method in brief: as §1
# Candida parapsilosis [3] = test: Antimicrobial activity against Candida parapsilosis by broth microdilution method; format: functional; settings: Lodderomyces parapsilosis; method in brief: as §1
# Pichia kudriavzevii [4] = test: Antimicrobial activity against Candida krusei by broth microdilution method; format: functional; method in brief: as §1
# Candida albicans [5] = test: Antimicrobial activity against Candida albicans ATCC 10231 after 72 hrs by broth microdilution method; format: functional; settings: ATCC 10231, 72 h
# Method in brief: (§2)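 MFC: after MIC reading, a sample from each well was plated on Sabouraud dextrose agar and incubated 72 h at 35 °C. MFC was taken as the minimum concentration killing >99% of the original inoculum. The MIC step was NCCLS broth microdilution in MOPS-buffered RPMI 1640 (pH 7.0), with 2 ×10⁴ cells/mL, overnight at 35 °C.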
# Nakaseomyces glabratus [6] = test: Antimicrobial activity against Candida glabrata after 72 hrs by broth microdilution method; format: functional; method in brief: as §2
# Candida parapsilosis [7] = test: Antimicrobial activity against Candida parapsilosis after 72 hrs by broth microdilution method; format: functional; settings: Lodderomyces parapsilosis; method in brief: as §2
# Pichia kudriavzevii [8] = test: Antimicrobial activity against Candida krusei after 72 hrs by broth microdilution method; format: functional; method in brief: as §2
# [9] = Toxicity against human MCF7 cells assessed as growth inhibition at 10 uM; format: cell-based; settings: read-out: GI
# [10] = Toxicity against human H460 cells assessed as growth inhibition at 10 uM; format: cell-based; settings: NCI-H460 cells, read-out: GI
# [11] = Toxicity against human SF268 cells assessed as growth inhibition at 10 uM; format: cell-based; settings: SF-268 cells, read-out: GI
smiles,measurement,setting,value
COC(=O)c1cc(-c2ccc(OC)cc2)[nH]c1NNC(C)=O,MIC,Candida albicans [1],3.12 µg/mL
same,MIC,Nakaseomyces glabratus [2],3.12 µg/mL
same,MIC,Candida parapsilosis [3],3.12 µg/mL
same,MIC,Pichia kudriavzevii [4],3.12 µg/mL
same,MFC,Candida albicans [5],3.12 µg/mL
same,MFC,Nakaseomyces glabratus [6],12.5 µg/mL
same,MFC,Candida parapsilosis [7],6.25 µg/mL
same,MFC,Pichia kudriavzevii [8],6.25 µg/mL
same,inhibition at 10 µM,[9],0%
same,inhibition at 10 µM,[10],0%
same,inhibition at 10 µM,[11],0%
CCC(=O)NNc1[nH]c(-c2ccc(OC)cc2)cc1C#N,MIC,Candida albicans [1],0.39 µg/mL
same,MIC,Nakaseomyces glabratus [2],0.78 µg/mL
same,MIC,Candida parapsilosis [3],0.78 µg/mL
same,MIC,Pichia kudriavzevii [4],0.78 µg/mL
same,MFC,Candida albicans [5],6.25 µg/mL
same,MFC,Nakaseomyces glabratus [6],12.5 µg/mL
same,MFC,Candida parapsilosis [7],12.5 µg/mL
same,MFC,Pichia kudriavzevii [8],12.5 µg/mL
same,inhibition at 10 µM,[9],4.6%
same,inhibition at 10 µM,[10],0%
same,inhibition at 10 µM,[11],2.1%
COc1ccc(-c2cc(C#N)c(NNC(C)=O)[nH]2)cc1,MIC,Candida albicans [1],1.56 µg/mL
same,MIC,Nakaseomyces glabratus [2],3.12 µg/mL
same,MIC,Candida parapsilosis [3],3.12 µg/mL
same,MIC,Pichia kudriavzevii [4],1.56 µg/mL
same,MFC,Candida albicans [5],6.25 µg/mL
same,MFC,Nakaseomyces glabratus [6],12.5 µg/mL
same,MFC,Candida parapsilosis [7],6.25 µg/mL
same,MFC,Pichia kudriavzevii [8],3.12 µg/mL
same,inhibition at 10 µM,[9],0%
same,inhibition at 10 µM,[10],0%
same,inhibition at 10 µM,[11],0%
CCOC(=O)NNc1[nH]c(-c2ccc(OC)cc2)cc1C#N,MIC,Candida albicans [1],3.12 µg/mL
same,MIC,Nakaseomyces glabratus [2],12.5 µg/mL
same,MIC,Candida parapsilosis [3],25 µg/mL
same,MIC,Pichia kudriavzevii [4],25 µg/mL
same,MFC,Candida albicans [5],3.12 µg/mL
same,MFC,Nakaseomyces glabratus [6],50 µg/mL
same,MFC,Candida parapsilosis [7],100 µg/mL
same,MFC,Pichia kudriavzevii [8],50 µg/mL
same,inhibition at 10 µM,[9],0.9%
same,inhibition at 10 µM,[10],31%
same,inhibition at 10 µM,[11],0%
COCCC(=O)NNc1[nH]c(-c2ccc(OC)cc2)cc1C(=O)OC,MIC,Candida albicans [1],6.25 µg/mL
same,MIC,Nakaseomyces glabratus [2],6.25 µg/mL
same,MIC,Candida parapsilosis [3],6.25 µg/mL
same,MIC,Pichia kudriavzevii [4],6.25 µg/mL
same,MFC,Candida albicans [5],6.25 µg/mL
same,MFC,Nakaseomyces glabratus [6],25 µg/mL
same,MFC,Candida parapsilosis [7],12.5 µg/mL
same,MFC,Pichia kudriavzevii [8],25 µg/mL
C[C@@H]1[C@H](O)[C@@H](C)/C=C/C=C/C=C/C=C/C=C/C=C/C=C/[C@H](O[C@@H]2O[C@H](C)[C@@H](O)[C@H](N)[C@@H]2O)C[C@@H]2O[C@](O)(C[C@@H](O)C[C@@H](O)[C@H](O)CC[C@@H](O)C[C@@H](O)CC(=O)O[C@H]1C)C[C@H](O)[C@H]2C(=O)O [AMPHOTERICIN B],MIC,Candida albicans [1],0.39 µg/mL
same,MIC,Nakaseomyces glabratus [2],0.78 µg/mL
same,MIC,Candida parapsilosis [3],0.78 µg/mL
same,MIC,Pichia kudriavzevii [4],0.78 µg/mL
same,MFC,Candida albicans [5],0.78 µg/mL
same,MFC,Nakaseomyces glabratus [6],1.56 µg/mL
same,MFC,Candida parapsilosis [7],1.56 µg/mL
same,MFC,Pichia kudriavzevii [8],1.56 µg/mL
OC(Cn1cncn1)(Cn1cncn1)c1ccc(F)cc1F [FLUCONAZOLE],MIC,Candida albicans [1],0.78 µg/mL
same,MIC,Nakaseomyces glabratus [2],12.5 µg/mL
same,MIC,Candida parapsilosis [3],0.39 µg/mL
same,MIC,Pichia kudriavzevii [4],25 µg/mL
same,MFC,Candida albicans [5],> 100 µg/mL
same,MFC,Nakaseomyces glabratus [6],> 100 µg/mL
same,MFC,Candida parapsilosis [7],> 100 µg/mL
same,MFC,Pichia kudriavzevii [8],50 µg/mL
